Hits are enriched below; roughly 1.1% of the tested compounds scored in any of these assays.
SENP1 FRET inh: blocks the human SENP1 SUMO protease catalytic domain. recombinant SENP1 catalytic domain, CyPet-SUMO1-YPet FRET cleavage. inhibition, % at 10 µM. actives 0.21% (n = 360,000);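 active = inhibition at least 30% at 10 µM, raw YFP signal under a set limit, fluorescence ratio 0.5 to 1.5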;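 note: 0% = enzyme with DMSO and 100% = no enzyme wells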
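Test system: recombinant human SENP1 catalytic domain, His6-tagged / Medium: pH 8 Tris buffer with EDTA, NaCl, BME, BSA, NP40, catalase / Also added: SUMO1 FRET substrate flanked by Cypet and Ypet, 25 nM / Times: 50 min reaction at room temperature / Signal: FRET, CFP and YFP emission / Control set: no-enzyme low control and enzyme-plus-DMSO high control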
JMJD2C inh: blocks human GASC-1 demethylase activity. GST-JMJD2C(1-420) H3K9me3 demethylation, DELFIA europium. inhibition, % at 2.35 µM. actives 0.069% (n = 330,000);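 active = more than half of a compound's replicate wells show inhibition beyond 50%, single wells judged on their own value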;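 note: signal counts dimethyl H3K9 product captured on neutravidin plate; 0% = median of DMSO wells and 100% = 0.3 times that DMSO median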
Target sequence (Q9H3R0 1-420 limits assumed): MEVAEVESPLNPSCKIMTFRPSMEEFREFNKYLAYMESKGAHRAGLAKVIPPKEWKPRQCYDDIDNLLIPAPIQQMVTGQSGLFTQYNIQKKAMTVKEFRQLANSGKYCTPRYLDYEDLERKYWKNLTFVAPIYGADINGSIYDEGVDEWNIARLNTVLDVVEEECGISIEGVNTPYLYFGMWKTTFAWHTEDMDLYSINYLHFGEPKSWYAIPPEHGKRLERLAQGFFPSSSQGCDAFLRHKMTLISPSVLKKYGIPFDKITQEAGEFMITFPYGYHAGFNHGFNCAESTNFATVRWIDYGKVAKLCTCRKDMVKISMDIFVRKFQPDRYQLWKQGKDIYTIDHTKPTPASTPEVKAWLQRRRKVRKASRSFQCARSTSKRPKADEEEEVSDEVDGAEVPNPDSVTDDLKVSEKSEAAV
Arr AP2 block: human beta-arrestin and AP2 interaction inhibition; FITC-arrestin peptide / GST-AP2 beads, flow cytometry; AP2 beta2 appendage carries R879A mutation; inhibition, % at 10 µM; actives 0.31% (n = 340,000);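 active = inhibition above a set limit, near 3 SD of compounds lacking own fluorescence, cut at about 54% in these data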;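 note: plate controls were DMSO wells for no effect and 5 µM unlabelled arrestin peptide for full effect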
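System: GST-AP2 R879A glutathione beads; medium: PBS, Tween 20 0.05%, BSA 0.1%; reagent: fluorescein-tagged arrestin peptide at 50 nM final; schedule: pre-incubation 12 min, peptide binding 1 h, room temperature; detection: flow cytometry, FL1 (488/535 nm); read-out: inhibition as reduced fluorescein signal on beads, percent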
FAS TE block: blocks the thioesterase domain of human fatty acid synthase; AID 602261; inhibition, % at 15 µM; recombinant FAS-TE, OMFH fluorogenic substrate, fluorescence endpoint; actives 0.67% (n = 360,000); P49327;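 active = compounds whose normalised, plate-corrected inhibition of enzyme fluorescence in the single-dose primary screen is 50% or more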;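 note: 0% = DMSO with enzyme and 100% = substrate without enzyme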
FAS-TE conf: confirmation of human fatty acid synthase thioesterase inhibitors; shares compounds with FAS TE block; recombinant FAS-TE, OMFH fluorogenic substrate, fluorescence; inhibition, % at 15 µM; actives 45% (n = 2,300); AID 624325;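 active = compounds inhibiting the enzyme by at least 50% at 15 µM in any one of the replicates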;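 note: 0% = enzyme with DMSO only and 100% = wells lacking enzyme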
An asterisk follows results filed as active.

How did O=C(N/N=C/c1ccc(N2CCCCC2)o1)C(O)(c1ccccc1)c1ccccc1 do in these assays?
JMJD2C inh: 4

What do the screens show for `O=S(=O)(c1ccc(F)cc1)N1CCCC(c2nc(-c3ccc(F)cc3)no2)C1` (stereo not given)?
SENP1 FRET inh: 0; JMJD2C inh: 0; Arr AP2 block: -2; FAS TE block: 58*; FAS-TE conf: 23

How did CN(C)N=C1c2cc(S(=O)(=O)N3CCOCC3)ccc2-c2ccc(S(=O)(=O)N3CCOCC3)cc21 do in these assays?
SENP1 FRET inh: 4; JMJD2C inh: -3; Arr AP2 block: 10; FAS TE block: 50*; FAS-TE conf: 25

Results for CCn1cc(C(=O)NC(C)CCc2ccccc2)c(=O)c2cc(S(=O)(=O)N(C)C)ccc21 (stereo not given) ?
SENP1 FRET inh: 1; JMJD2C inh: 15; Arr AP2 block: 1; FAS TE block: 63*; FAS-TE conf: 28

How did Cc1ccc2[nH]c(O)c(N=Nc3ccccc3[N+](=O)[O-])c2c1 do in these assays?
SENP1 FRET inh: 2; Arr AP2 block: -9; FAS TE block: -2

What do the screens show for `CCCc1cc2c(c(NC(C)=O)n1)c(=O)oc1ccccc12`?
SENP1 FRET inh: -2; JMJD2C inh: -2; Arr AP2 block: 12; FAS TE block: -6

What do the screens show for `CCC(=O)NC(=S)Nc1ccc(NC(=O)CC)cc1`?
SENP1 FRET inh: 3; JMJD2C inh: -1; Arr AP2 block: 24; FAS TE block: -12

How did O=[N+]([O-])c1ccc(Cn2cc(-c3cccc(C(F)(F)F)c3)nn2)cc1 do in these assays?
SENP1 FRET inh: -2; JMJD2C inh: 2; Arr AP2 block: 6; FAS TE block: 55*; FAS-TE conf: 4

What do the screens show for `O=c1oc2cc(O)c(Cl)cc2c2ccccc12`?
SENP1 FRET inh: 35; JMJD2C inh: -5; Arr AP2 block: 6; FAS TE block: -9

What do the screens show for `CCn1cc(C(=O)NCCc2ccc(Cl)cc2)c(=O)c2cc(S(=O)(=O)N(C)C)ccc21`?
SENP1 FRET inh: 1; JMJD2C inh: 7; Arr AP2 block: 4; FAS TE block: 75*; FAS-TE conf: 34

What do the screens show for `O=C(NCCc1c[nH]c2ccccc12)c1ccc2c(c1)OCO2`?
SENP1 FRET inh: 0; JMJD2C inh: 2; Arr AP2 block: 0; FAS TE block: -2

How did Cc1ccc(S(=O)(=O)N2[C@H](c3ccccc3)CC(=O)[C@@H]3CN(S(=O)(=O)c4ccccc4)[C@H](c4ccccc4)C[C@@H]32)cc1 do in these assays?
SENP1 FRET inh: 2; FAS TE block: 83*; FAS-TE conf: 28

What do the screens show for `CC(=O)c1ccc(N(C(=O)c2ccco2)C(C(=O)NC2CCCC2)c2ccc(N3CCOCC3)cc2)cc1` (stereo not given)?
SENP1 FRET inh: 0; JMJD2C inh: -5; Arr AP2 block: -4; FAS TE block: 55*; FAS-TE conf: 52*

How did Cc1ccc2c3c(cccc13)-c1ccccc1C2=O do in these assays?
SENP1 FRET inh: -27; JMJD2C inh: 4; Arr AP2 block: 17; FAS TE block: 18

How did COC(=O)c1cc(NC(=O)N2c3ccccc3Sc3ccccc32)cc(C(=O)OC)c1 do in these assays?
SENP1 FRET inh: -3; JMJD2C inh: -1; Arr AP2 block: -5; FAS TE block: 72*; FAS-TE conf: 28

How did O=C(Nc1ccccc1)Nc1nnc([C@@H]2C[C@H](O)[C@@H](CO)O2)s1 do in these assays?
SENP1 FRET inh: -1; FAS TE block: -12

What do the screens show for `COC(=O)N1C(=O)[C@](Cc2ccccc2)(c2ccccc2)N1C(=O)OC`?
SENP1 FRET inh: 4; JMJD2C inh: 5; Arr AP2 block: 30; FAS TE block: 63*; FAS-TE conf: 75*

How did CN(CCO)c1nc(N)c(C#N)c(CC#N)c1C#N do in these assays?
SENP1 FRET inh: -13; JMJD2C inh: -6; Arr AP2 block: 4; FAS TE block: -4

What do the screens show for `CC(C)Cn1c(N)c(C(=O)COC(=O)c2cc3ccccc3cc2O)c(=O)n(C)c1=O`?
SENP1 FRET inh: -4; JMJD2C inh: 5; Arr AP2 block: 0; FAS TE block: 82*; FAS-TE conf: 2

Screening results: PubChem BioAssay, several laboratories
